This is a sample that favours compounds with a hit; in the whole collection about 1.5% have one here.
PG9 Ab binder – small molecules binding HIV-1 gp120 antibody PG9; TR-FRET gp120-PG9 antibody binding; inhibition, % at 6.7 µM; actives 0.43% (n = 360,000); AID 624416; in the data active = inhibition above about 8.5%
NR2E3 ag-1 – activates human photoreceptor nuclear receptor NR2E3; inhibition of corepressor binding, % at 4.78 µM; GST-NR2E3/biotin-RetCOR TR-FRET, 1536-well; actives 0.12% (n = 320,000); Q9Y5X4;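 active = percent inhibition above the cutoff of mean plus 3 SD of all tested compounds, set per screening campaign, cut at about 20% in these data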;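 note: 0% = DMSO wells and 100% = biotin wells as full block of FRET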
Target sequence (Q9Y5X4 whole entry, looked up): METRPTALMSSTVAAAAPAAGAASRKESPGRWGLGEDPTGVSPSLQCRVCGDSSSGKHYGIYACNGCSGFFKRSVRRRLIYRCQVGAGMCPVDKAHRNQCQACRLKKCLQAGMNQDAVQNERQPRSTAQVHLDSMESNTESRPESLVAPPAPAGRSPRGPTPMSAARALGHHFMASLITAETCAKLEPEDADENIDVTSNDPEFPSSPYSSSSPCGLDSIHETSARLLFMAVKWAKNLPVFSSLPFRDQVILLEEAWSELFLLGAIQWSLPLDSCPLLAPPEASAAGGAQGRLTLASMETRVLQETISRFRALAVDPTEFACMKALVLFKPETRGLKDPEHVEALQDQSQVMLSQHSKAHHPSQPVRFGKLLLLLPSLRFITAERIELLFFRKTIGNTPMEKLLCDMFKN
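Test system – NR2E3–RetCOR corepressor complex · Quantity – NR2E3 fusion 1.35 nM · Buffer or medium – Tris pH 7.5 · Incubation – Compound–protein incubation for 5 h at 4 °C · Technique – TR-FRET, Eu(K)-anti-GST donor, streptavidin-D2 acceptor, ex 340, em 617/671 nm · Evaluation – percent inhibition of 671/617 nm emission ratio versus biotin and DMSO controls · Plate – 1536-well format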
NR1D1 modulator – Rev-erb alpha (human) modulation. actives 0.79% (n = 370,000). Rev-erbα–FITC-DNA binding, fluorescence polarization, 90 min. P20393. AID 1259318. activity, % at 10 µM;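 active = activity above about 14%, limit read from the data; passing the limit was not always enough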;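 note: 0% = DMSO wells with 35 nM protein and 100% = DMSO wells with 750 nM protein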
NR2E3 ag-2 – human photoreceptor-specific nuclear receptor agonism; CHO-S Gal4-NCOR/VP16-NR2E3 two-hybrid, luciferase; Q9Y5X4; AID 602229; actives 0.35% (n = 360,000); inhibition of corepressor binding, % at 3.98 µM;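 active = inhibition above the mean of all tested compounds plus 3 SD, cut at about 70% in these data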;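 note: 0% = DMSO with NR2E3 transfected cells and 100% = cells lacking NR2E3 construct; higher means lower luciferase signal from less NR2E3 corepressor binding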
NR2E3 ag conf – NR2E3 agonism confirmed in two-hybrid assay; actives 51% (n = 2,300); shares compounds with NR2E3 ag-2; AID 624378; CHO-S mammalian two-hybrid NR2E3-NCOR, luciferase luminescence; inhibition, % at 3.98 µM;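 active = average inhibition above a cutoff equal to the mean inhibition of all tested compounds plus one SD, cut at about 70% in these data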;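 note: 0% = DMSO in NR2E3 cells and 100% = DMSO in cells lacking NR2E3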
VP16 counter – GAL4-VP16 reporter inhibition in NR2E3 agonist counterscreen; actives 29% (n = 2,300); shares compounds with NR2E3 ag-2; inhibition, % at 3.98 µM; CHO-S GAL4-VP16 luciferase reporter, luminescence;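 active = mean inhibition above a cutoff equal to the average over all tested compounds plus one standard deviation, cut at about 70% in these data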;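 note: luciferase from a UAS reporter driven by GAL4-VP16 transactivation; 0% = DMSO with VP16-transfected cells and 100% = DMSO with cells lacking VP16; higher means less reporter light so more repression of VP16 activity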
* hit, by the source's call.

How did CCOC(=O)C1CCCN(S(=O)(=O)c2ccc(S(=O)(=O)N(CC)CC)cc2)C1 (stereo not given) do in these assays?
PG9 Ab binder: 0; NR2E3 ag-1: 1; NR1D1 modulator: -3; NR2E3 ag-2: 84*; NR2E3 ag conf: 97*; VP16 counter: 89*

What do the screens show for `O=S(=O)(Nc1ccc2c(c1)OCCO2)c1ccc2oc3ccccc3c2c1`?
PG9 Ab binder: 0; NR2E3 ag-1: 0; NR1D1 modulator: -3; NR2E3 ag-2: 81*; NR2E3 ag conf: 84*; VP16 counter: 68

How did Cc1ccc(-n2c(C)nc3c(cnn3-c3ccc(C)c(C)c3)c2=O)cc1C do in these assays?
PG9 Ab binder: 0; NR2E3 ag-1: 4; NR1D1 modulator: -1; NR2E3 ag-2: -37

Results for O=C(C(=O)c1cc(Br)ccc1O)c1cc(Br)ccc1O ?
PG9 Ab binder: -2; NR1D1 modulator: -1; NR2E3 ag-2: 99*; NR2E3 ag conf: 100*; VP16 counter: 92*

Results for COc1cc(C(O)c2nc(-c3ccc(N(C)C)cc3)cs2)ccc1F (stereo not given) ?
NR2E3 ag-2: 50; NR2E3 ag conf: 33; VP16 counter: 42

How did O=C(Nc1ccc(Cl)cc1)OC1CCC12CCC(c1ccccc1)CC2 (stereo not given) do in these assays?
NR1D1 modulator: 5

Results for Cc1ccc(S(=O)(=O)N2CCN(c3ncccn3)CC2)cc1C ?
PG9 Ab binder: 0; NR2E3 ag-1: 3; NR1D1 modulator: 1; NR2E3 ag-2: 6

What do the screens show for `Cc1cc(C(=O)COc2ccccc2C(N)=O)c(C)n1CC1CCCO1` (stereo not given)?
PG9 Ab binder: 1; NR2E3 ag-1: 1; NR1D1 modulator: 0; NR2E3 ag-2: 69; NR2E3 ag conf: 90*; VP16 counter: 69

How did O=[N+]([O-])c1cc(C(F)(F)F)cc([N+](=O)[O-])c1NCCNC(=S)Nc1ccc(Cl)c(Cl)c1 do in these assays?
PG9 Ab binder: -1; NR2E3 ag-1: 2; NR1D1 modulator: 9; NR2E3 ag-2: 65; NR2E3 ag conf: 98*; VP16 counter: 25

Results for Cc1ccccc1CN1CCCCC(NC(=O)C2CCC2)C1=O (stereo not given) ?
NR1D1 modulator: 3

Results for C[C@@H](NC(=O)c1ncn2c1c(=O)[nH]c1cccnc12)c1ccccc1 ?
PG9 Ab binder: 0; NR1D1 modulator: 0; NR2E3 ag-2: -13

How did CCOC(=O)CNC(=O)c1sc(NC(=O)c2ccccc2)nc1C do in these assays?
PG9 Ab binder: -1; NR2E3 ag-1: -1; NR1D1 modulator: 2; NR2E3 ag-2: 49; NR2E3 ag conf: 3; VP16 counter: -21

What do the screens show for `Oc1ccccc1N1CCN(C(=S)Nc2ccc(SC(F)F)cc2)CC1`?
PG9 Ab binder: -1; NR2E3 ag-1: -2; NR1D1 modulator: 6; NR2E3 ag-2: 20

How did Cc1ccc(-c2c(NC(=O)c3ccccc3)nc3ncccn23)cc1 do in these assays?
NR1D1 modulator: 1

Results for CO[C@H]1O[C@H](CNC(=O)N(CCCl)N=O)[C@@H](O)[C@H](O)[C@H]1O ?
NR1D1 modulator: -6

What do the screens show for `Cc1ccc(C(=O)NNC(=S)NC(=O)c2ccc(Cl)cc2Cl)cc1`?
PG9 Ab binder: 3; NR2E3 ag-1: 2; NR1D1 modulator: -1; NR2E3 ag-2: 54; NR2E3 ag conf: 48; VP16 counter: 29

How did N#Cc1cccc(NC(=O)O[C@@H]2CC[C@@]34CCCN3C(=O)CCC[C@H]4C2)c1 do in these assays?
NR1D1 modulator: 3

What do the screens show for `Cc1nc(CN(C)C(=O)c2cc(COc3ccc4ncccc4c3)on2)cs1`?
PG9 Ab binder: 0; NR2E3 ag-1: 0; NR1D1 modulator: 1; NR2E3 ag-2: 64; NR2E3 ag conf: 87*; VP16 counter: 78*

How did COc1ccc(COC(=O)c2cc([N+](=O)[O-])ccc2N2CCOCC2)cc1F do in these assays?
PG9 Ab binder: -1; NR2E3 ag-1: -3; NR1D1 modulator: 0; NR2E3 ag-2: 48; NR2E3 ag conf: 15; VP16 counter: 28

What do the screens show for `N#C/C(=N\Nc1ccc([N+](=O)[O-])cc1)C(=N)N1CCOCC1`?
PG9 Ab binder: -3; NR2E3 ag-1: -3; NR1D1 modulator: 2; NR2E3 ag-2: -80

How did Nc1nc(F)nc2c1ncn2[C@@H]1O[C@H](CO)[C@@H](O)[C@H]1O do in these assays?
PG9 Ab binder: 0; NR2E3 ag-1: 3; NR1D1 modulator: -1; NR2E3 ag-2: 103*; NR2E3 ag conf: 100*; VP16 counter: 99*

Results for O=C(OCC(=O)N1CCCC1=O)c1cc(Cl)ccc1O ?
PG9 Ab binder: -1; NR2E3 ag-1: -1; NR1D1 modulator: -1; NR2E3 ag-2: -15

Results for COc1ccc(NC(=O)c2cc3c(C)nn(-c4ccccc4)c3s2)cc1 ?
NR1D1 modulator: 4

How did COC(=O)N1CCC[C@H]1c1cccc2[nH]cc(C)c12 do in these assays?
NR1D1 modulator: 2

Results for CN(CC(=O)Nc1cccc(F)c1)C(=O)c1ccc(N2CCCCC2)c([N+](=O)[O-])c1 ?
PG9 Ab binder: -1; NR2E3 ag-1: 5; NR1D1 modulator: 2; NR2E3 ag-2: 53; NR2E3 ag conf: 54; VP16 counter: 49

What do the screens show for `COc1ccc(C(=O)Nc2sc3c(c2C#N)CCN(C(C)=O)C3)cc1`?
PG9 Ab binder: -1; NR2E3 ag-1: 1; NR1D1 modulator: -1; NR2E3 ag-2: -15

How did COC(=O)Cc1ccc(NC(=O)c2ccc(C(C)(C)C)cc2)cc1 do in these assays?
PG9 Ab binder: 1; NR2E3 ag-1: 0; NR1D1 modulator: 1; NR2E3 ag-2: 56; NR2E3 ag conf: 58; VP16 counter: 49

What do the screens show for `Cc1ccc(-n2c(-c3ccc(Br)cc3)c[n+]3c2CCc2ccc4cccnc4c2-3)cc1`?
PG9 Ab binder: -1; NR2E3 ag-1: -6; NR1D1 modulator: -4; NR2E3 ag-2: 83*; NR2E3 ag conf: 99*; VP16 counter: 72*

How did CN(CC(=O)Nc1cccc(Cl)c1)S(=O)(=O)c1ccc2c(c1)n(C)c(=O)c(=O)n2C do in these assays?
PG9 Ab binder: 0; NR2E3 ag-1: 7; NR1D1 modulator: 1; NR2E3 ag-2: 9

What do the screens show for `CCOC(=O)/C(C#N)=C/Nc1cc(F)ccc1C`?
PG9 Ab binder: 2; NR2E3 ag-1: 4; NR1D1 modulator: 0; NR2E3 ag-2: -2

What do the screens show for `C[C@H]1[C@@H](NC(=O)c2ccc(C(C)(C)C)cc2)CC[C@@]23CCCN2C(=O)CCC[C@@H]13`?
NR1D1 modulator: -3

What do the screens show for `c1ccc2c(c1)OCC(CNc1ncnc3sccc13)O2` (stereo not given)?
PG9 Ab binder: -2; NR2E3 ag-1: 2; NR2E3 ag-2: 84*; NR2E3 ag conf: 97*; VP16 counter: 87*

High-throughput results deposited in PubChem by several laboratories.
